From ChEMBL document CHEMBL4049426, “Identification of the Clinical Candidate (R)-(1-(4-Fluorophenyl)-6-((1-methyl-1H-pyrazol-4-yl)sulfonyl)-4,4a,5,6,7,8-hexahydro-1H-pyrazolo[3,4-g]isoquinolin-4a-yl)(4-(trifluoromethyl)pyridin-2-yl)methanone (CORT125134): A Selective Glucocorticoid Receptor (GR) Antagonist” (J Med Chem, 2017) come the findings set out here.

For one data set, the target named is T1, Cytochrome P450 1A2 (Homo sapiens, UniProt P05177).
T1 sequence (P05177 whole entry): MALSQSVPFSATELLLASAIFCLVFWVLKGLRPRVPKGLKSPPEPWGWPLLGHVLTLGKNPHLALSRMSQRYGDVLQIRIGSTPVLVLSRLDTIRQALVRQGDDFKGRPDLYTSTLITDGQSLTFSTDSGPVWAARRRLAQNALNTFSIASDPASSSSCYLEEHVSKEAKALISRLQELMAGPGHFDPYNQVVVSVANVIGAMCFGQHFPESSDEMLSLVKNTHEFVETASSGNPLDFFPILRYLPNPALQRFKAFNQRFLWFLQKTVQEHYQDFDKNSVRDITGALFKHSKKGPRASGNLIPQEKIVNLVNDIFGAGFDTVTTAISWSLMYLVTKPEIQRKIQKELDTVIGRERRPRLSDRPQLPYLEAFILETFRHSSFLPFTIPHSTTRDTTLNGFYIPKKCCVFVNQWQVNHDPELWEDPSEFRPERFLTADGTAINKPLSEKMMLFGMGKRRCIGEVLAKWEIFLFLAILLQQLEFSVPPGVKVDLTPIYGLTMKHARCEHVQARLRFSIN
Briefly: Induction of CYP1A2 in human hepatocytes. The data set is classed as ADME, cell-based.

Another data set concerns the target T2, Glucocorticoid receptor (Homo sapiens, UniProt P04150).
T2 sequence (P04150 whole entry): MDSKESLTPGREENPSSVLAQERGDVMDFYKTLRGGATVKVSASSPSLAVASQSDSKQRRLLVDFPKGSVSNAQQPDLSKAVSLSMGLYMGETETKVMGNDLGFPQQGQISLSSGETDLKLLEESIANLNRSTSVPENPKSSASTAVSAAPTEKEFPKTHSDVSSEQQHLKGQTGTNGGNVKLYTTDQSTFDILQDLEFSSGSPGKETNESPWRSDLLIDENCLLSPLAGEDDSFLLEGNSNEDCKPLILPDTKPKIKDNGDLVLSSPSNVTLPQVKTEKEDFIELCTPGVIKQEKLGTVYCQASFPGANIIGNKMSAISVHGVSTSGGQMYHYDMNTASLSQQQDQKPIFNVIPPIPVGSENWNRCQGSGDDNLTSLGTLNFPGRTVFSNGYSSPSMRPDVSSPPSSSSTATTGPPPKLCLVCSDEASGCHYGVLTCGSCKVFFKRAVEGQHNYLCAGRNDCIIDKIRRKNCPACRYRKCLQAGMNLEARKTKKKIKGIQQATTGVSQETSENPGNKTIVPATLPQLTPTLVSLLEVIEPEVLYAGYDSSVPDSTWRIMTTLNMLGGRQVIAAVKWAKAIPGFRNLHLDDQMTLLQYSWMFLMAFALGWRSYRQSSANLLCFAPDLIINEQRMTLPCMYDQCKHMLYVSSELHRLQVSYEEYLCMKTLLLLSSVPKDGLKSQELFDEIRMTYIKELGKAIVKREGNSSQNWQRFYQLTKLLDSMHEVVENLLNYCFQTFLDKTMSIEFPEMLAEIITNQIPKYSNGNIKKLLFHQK
The experiment in a line: (§1) Antagonist activity at glucocorticoid receptor in human primary hepatocytes assessed as inhibition of dexamethasone-induced tyrosine amino transferase activity preincubated for 30 mins followed by dexamethasone addition measured after 20 hrs. The data set is classed as cell-based.

Data set [1] deals with T3, Glucocorticoid receptor (Homo sapiens) (UniProt P04150).
T3 sequence (whole entry): T2 sequence (P04150 whole entry)
Described as §1. The data set is classed as cell-based.

For the next data set, the target named is Cytochrome P450 3A4 (Homo sapiens, UniProt P08684). Briefly: Inhibition of CYP3A4 (unknown origin). The data set is classed as ADME.
Chain of Cytochrome P450 3A4 (P08684 whole entry): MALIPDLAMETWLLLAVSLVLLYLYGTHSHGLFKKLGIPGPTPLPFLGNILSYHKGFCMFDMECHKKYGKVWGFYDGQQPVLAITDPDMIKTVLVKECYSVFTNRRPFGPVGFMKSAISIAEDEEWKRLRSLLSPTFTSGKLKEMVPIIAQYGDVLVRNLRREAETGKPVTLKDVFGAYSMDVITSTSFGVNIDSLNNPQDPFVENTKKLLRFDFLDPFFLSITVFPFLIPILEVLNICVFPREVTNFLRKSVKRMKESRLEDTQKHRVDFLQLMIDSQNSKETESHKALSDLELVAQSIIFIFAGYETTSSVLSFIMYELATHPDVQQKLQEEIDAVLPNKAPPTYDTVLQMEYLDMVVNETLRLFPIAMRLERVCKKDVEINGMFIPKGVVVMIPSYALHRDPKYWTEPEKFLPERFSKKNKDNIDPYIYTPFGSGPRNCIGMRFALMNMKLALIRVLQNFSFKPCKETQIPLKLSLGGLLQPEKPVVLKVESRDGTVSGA
A further data set deals with T4, progesterone receptor (Homo sapiens, UniProt P06401).
T4 sequence (P06401 whole entry): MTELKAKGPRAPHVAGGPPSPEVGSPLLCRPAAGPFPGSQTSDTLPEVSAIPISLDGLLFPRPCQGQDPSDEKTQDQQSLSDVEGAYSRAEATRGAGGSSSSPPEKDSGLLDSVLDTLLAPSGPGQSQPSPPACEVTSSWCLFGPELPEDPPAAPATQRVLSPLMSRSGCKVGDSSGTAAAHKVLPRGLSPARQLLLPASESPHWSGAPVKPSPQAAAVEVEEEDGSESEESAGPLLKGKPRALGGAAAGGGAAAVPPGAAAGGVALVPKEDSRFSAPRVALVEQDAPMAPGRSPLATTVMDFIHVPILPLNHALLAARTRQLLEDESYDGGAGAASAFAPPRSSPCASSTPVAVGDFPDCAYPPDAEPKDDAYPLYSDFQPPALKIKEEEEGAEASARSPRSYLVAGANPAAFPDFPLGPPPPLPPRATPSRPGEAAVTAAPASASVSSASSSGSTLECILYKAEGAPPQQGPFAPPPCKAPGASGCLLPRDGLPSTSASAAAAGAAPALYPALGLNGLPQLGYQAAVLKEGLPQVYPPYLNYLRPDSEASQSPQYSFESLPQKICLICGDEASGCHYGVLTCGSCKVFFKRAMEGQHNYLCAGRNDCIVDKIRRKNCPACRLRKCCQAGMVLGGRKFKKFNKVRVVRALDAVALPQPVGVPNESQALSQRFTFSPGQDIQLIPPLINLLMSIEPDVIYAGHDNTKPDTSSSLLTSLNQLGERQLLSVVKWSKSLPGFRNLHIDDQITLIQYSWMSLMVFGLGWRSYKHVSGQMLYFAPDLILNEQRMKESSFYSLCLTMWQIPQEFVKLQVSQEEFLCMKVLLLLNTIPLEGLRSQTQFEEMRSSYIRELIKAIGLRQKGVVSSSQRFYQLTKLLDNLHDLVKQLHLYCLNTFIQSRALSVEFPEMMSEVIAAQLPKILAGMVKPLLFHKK
Briefly: Inhibition of radioligand binding to progesterone receptor (unknown origin) at 1 uM relative to control.

Another data set addresses Cytochrome P450 2C9 (Homo sapiens, UniProt P11712). Briefly: Inhibition of CYP2C9 (unknown origin). The data set is classed as ADME.
The nature of data set [2]: Oral bioavailability in Sprague-Dawley CD-1 rat plasma at 5 mg/kg administered through gavage measured up to 24 hrs by LC/MS analysis. The data set is classed as ADME, organism-based. The procedure, abridged: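 Jugular-catheterized male Sprague Dawley CD-1 rats (220-250g). Oral arm: five rats, 5mg/kg gavage, 1mg/mL in DMSO:0.5% methylcellulose 10:90, 5mL/kg, sampled pre-dose and 0.25-24 h. i.v. arm: three rats, 1mg/kg, 0.5mg/mL in DMSO:PEG400:propylene glycol 10:45:45, sampled pre-dose and 0.08-24 h. Plasma by LC/MS.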

Data set [3] is described as follows: Protein binding in human plasma. The data set is classed as ADME, cell-free. The following applies: read-out: PPB (converted).

Chain of Cytochrome P450 2C9 (P11712 whole entry): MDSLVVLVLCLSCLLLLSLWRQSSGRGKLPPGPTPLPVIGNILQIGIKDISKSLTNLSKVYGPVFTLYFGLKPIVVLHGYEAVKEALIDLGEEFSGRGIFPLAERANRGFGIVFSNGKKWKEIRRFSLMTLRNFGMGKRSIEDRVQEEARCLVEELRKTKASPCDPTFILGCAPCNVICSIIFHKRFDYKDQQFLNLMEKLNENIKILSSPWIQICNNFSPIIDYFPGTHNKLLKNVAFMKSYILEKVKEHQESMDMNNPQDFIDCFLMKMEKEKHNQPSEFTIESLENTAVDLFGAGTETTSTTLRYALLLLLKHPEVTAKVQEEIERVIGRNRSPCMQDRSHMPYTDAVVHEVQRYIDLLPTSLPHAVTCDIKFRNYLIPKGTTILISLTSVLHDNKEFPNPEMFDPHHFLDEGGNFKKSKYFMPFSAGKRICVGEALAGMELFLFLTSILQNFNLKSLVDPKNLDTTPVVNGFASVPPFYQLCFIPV

`Cn1cc(S(=O)(=O)N2CCC3=Cc4c(cnn4-c4ccc(F)cc4)C[C@]3(C(=O)c3cc(C(F)(F)F)ccn3)C2)cn1` [RELACORILANT]: at Cytochrome P450 1A2, the Activity entry is “Not Active”. Also, the Ki at Glucocorticoid receptor is 81.2 nM. In addition, the Imax in data set [1] was found to be 100%. Also, the half-maximal inhibitory concentration (IC50) at Cytochrome P450 3A4 was determined as 1300 nM; against Cytochrome P450 2C9 it was 2000 nM. Also, on progesterone receptor, the inhibition at 1 µM was < 10%. The compound also had a bioavailability in data set [2] of 89%. The fraction unbound in data set [3] is 0.005.
